The results in this text go back to ChEMBL document CHEMBL4321820, “Identification and Optimization of Mechanism-Based Fluoroallylamine Inhibitors of Lysyl Oxidase-like 2/3” (J Med Chem, 2019).

In data set [1] the target is T1, Amine oxidase [flavin-containing] A (Homo sapiens, UniProt P21397).
T1 sequence (P21397 whole entry): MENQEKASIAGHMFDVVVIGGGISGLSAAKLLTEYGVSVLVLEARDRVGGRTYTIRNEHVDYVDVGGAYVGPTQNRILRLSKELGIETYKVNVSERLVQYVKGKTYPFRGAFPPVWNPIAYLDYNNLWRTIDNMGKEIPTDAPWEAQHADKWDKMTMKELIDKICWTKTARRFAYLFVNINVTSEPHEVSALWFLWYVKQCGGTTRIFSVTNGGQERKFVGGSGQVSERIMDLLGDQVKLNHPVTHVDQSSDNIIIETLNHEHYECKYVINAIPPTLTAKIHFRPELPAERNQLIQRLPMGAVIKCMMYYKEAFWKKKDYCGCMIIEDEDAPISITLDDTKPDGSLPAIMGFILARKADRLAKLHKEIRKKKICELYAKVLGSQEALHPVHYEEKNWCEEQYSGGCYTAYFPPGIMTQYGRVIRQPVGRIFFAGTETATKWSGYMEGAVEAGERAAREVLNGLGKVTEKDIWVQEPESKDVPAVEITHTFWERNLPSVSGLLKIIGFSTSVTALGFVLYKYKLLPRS
The data set can be described thus: Inhibition of recombinant human MAOA expressed in baculovirus infected in BTI cells using tyramine as substrate preincubated with enzyme for 30 mins followed by substrate addition and measured every 2.5 mins for 30 mins by Amplex-Red oxidation assay.

Data set [2] addresses T2, Amine oxidase [flavin-containing] B (Homo sapiens, UniProt P27338).
T2 sequence (P27338 whole entry): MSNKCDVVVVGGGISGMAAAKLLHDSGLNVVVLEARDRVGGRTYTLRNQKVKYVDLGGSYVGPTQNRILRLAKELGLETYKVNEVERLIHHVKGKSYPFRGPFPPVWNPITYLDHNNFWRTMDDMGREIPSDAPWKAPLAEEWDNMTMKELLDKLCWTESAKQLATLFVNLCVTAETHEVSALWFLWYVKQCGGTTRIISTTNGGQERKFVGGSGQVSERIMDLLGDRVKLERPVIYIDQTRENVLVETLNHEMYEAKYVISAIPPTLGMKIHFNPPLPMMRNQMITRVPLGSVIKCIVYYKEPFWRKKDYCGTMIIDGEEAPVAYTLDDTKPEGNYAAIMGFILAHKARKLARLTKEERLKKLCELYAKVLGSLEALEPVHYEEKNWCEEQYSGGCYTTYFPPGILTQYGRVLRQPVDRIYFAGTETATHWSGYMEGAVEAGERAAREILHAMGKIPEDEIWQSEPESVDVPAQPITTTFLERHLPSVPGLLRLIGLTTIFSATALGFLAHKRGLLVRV
As to the kind of experiment: Inhibition of recombinant human MAOB expressed in baculovirus infected in BTI cells using benzylamine as substrate preincubated with enzyme for 30 mins followed by substrate addition and measured every 2.5 mins for 30 mins by Amplex-Red oxidation assay.

For data set [3], the target named is T3, Amine oxidase [copper-containing] 3 (Homo sapiens, UniProt Q16853).
T3 sequence (Q16853 whole entry): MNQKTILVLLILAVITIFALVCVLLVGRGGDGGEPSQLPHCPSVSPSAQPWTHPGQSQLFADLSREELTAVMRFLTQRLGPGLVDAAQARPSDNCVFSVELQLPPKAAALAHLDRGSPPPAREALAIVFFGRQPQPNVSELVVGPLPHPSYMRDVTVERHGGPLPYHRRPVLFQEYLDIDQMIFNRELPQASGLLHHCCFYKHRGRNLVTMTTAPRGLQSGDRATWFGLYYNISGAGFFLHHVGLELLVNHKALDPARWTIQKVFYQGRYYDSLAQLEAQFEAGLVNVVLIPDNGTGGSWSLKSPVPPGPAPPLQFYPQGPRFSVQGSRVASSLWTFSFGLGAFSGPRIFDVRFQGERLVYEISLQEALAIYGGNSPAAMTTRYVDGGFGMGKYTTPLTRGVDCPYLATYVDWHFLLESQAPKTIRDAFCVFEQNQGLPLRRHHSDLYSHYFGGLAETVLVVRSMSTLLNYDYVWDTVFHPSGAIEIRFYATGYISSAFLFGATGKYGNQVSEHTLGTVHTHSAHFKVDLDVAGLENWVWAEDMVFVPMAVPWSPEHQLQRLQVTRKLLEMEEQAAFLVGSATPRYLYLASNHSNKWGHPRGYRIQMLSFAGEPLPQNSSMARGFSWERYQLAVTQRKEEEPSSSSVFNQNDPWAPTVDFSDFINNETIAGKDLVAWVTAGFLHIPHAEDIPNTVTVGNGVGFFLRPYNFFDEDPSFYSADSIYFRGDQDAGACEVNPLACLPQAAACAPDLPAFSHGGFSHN
The data set can be described thus: Inhibition of recombinant human SSAO using benzylamine as substrate preincubated with enzyme for 30 mins followed by substrate addition and measured every 2.5 mins for 30 mins by Amplex-Red oxidation assay.

Another data set concerns the target T4, Lysyl oxidase homolog 1 (Homo sapiens, UniProt Q08397).
T4 sequence (Q08397 whole entry): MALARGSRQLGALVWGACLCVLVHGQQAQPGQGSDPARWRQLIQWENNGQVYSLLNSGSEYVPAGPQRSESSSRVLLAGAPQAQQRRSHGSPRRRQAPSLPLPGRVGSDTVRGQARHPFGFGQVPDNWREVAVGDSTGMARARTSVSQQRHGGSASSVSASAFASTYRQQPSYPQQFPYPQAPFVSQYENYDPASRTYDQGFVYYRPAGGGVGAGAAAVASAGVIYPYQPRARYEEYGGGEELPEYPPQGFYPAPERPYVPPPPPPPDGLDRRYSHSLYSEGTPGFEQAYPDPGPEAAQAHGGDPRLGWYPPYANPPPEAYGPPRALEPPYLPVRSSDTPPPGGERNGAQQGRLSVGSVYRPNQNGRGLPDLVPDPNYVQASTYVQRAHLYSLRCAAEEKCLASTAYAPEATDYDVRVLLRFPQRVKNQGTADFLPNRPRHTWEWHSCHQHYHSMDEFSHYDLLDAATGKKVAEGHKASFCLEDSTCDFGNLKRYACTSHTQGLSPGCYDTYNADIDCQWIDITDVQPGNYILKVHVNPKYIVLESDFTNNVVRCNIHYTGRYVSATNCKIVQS
As to the kind of experiment: Inhibition of recombinant human LOXL1 using putrescine as substrate preincubated with enzyme for 30 mins followed by substrate addition and measured every 2.5 mins for 30 mins by Amplex-Red oxidation assay. The essentials:
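Recombinant human LOXL1 expressed and purified from cDNA; 30 min preincubation with compound at 37 °C in urea/borate buffer, then Amplex Red/HRP with 10 mM putrescine; H2O2 fluorescence read every 2.5 min for 30 min at 37 °C.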

Data set [4] in a line: Stability in human plasma assessed as half life. The format is ADME, cell-free.
A further data set concerns Mus musculus. As to the kind of experiment: Effect on plasma ALT level in CCl4-induced BALB/c mouse model of liver fibrosis at 15 mg/kg, po administered once daily for 6 weeks. In kind it is ADME, organism-based. Conditions: in vivo, 1008 h. The method, boiled down:
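CCl4 liver fibrosis in female BALB/c mice: CCl4 i.p. (1 mL/kg 25% in olive oil) twice weekly for 6 weeks, sacrifice 48 h after final injection. Oral once-daily dosing weeks 1-6 or weeks 4-6; imatinib 50 mg/kg daily weeks 1-6. ALT and AST measured in plasma.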

The structures appear in SMILES notation. Where only a bound is given, the exact number is not on record here.

`Cc1c(-c2cccc(S(=O)(=O)N(C)C)c2)c2cc(C(=O)O)ccc2n1C/C(F)=C/CN.Cl`: the IC50 is more than 30 µM in data set [1] (read-out: IC50), more than 30 µM in data set [2] (read-out: IC50), more than 30 µM in data set [3] (read-out: IC50) and 2260 nM at Lysyl oxidase homolog 1. In data set [4], the half-life (commonly the time needed for the level to fall by half in the phase considered) was more than 120 min.

For the compound `CCOC(=O)c1ccc2c(c1)c(-c1cccc(S(=O)(=O)N(C)C)c1)c(C)n2C/C(F)=C/CN.Cl`, in the data set with Mus musculus, the Activity entry is recorded as “Non-Toxic”.

Take `Cc1c(-c2cccc(S(=O)(=O)N(C)C)c2)c2ccccc2n1C/C(F)=C/CN.Cl`: the IC50 in data set [1] (read-out: pIC50 (converted)) was more than 31.6 µM; in data set [2] (read-out: pIC50 (converted)) it was more than 31.6 µM; in data set [3] (read-out: pIC50 (converted)) it was 7.94 µM.
